The nature of data set [1]: Selectivity ratio of IC50 for human THP1 cells to IC50 for Staphylococcus aureus. The format is ADME, cell-based, THP-1.
The next data set has as its system Pseudomonas aeruginosa. In words: Antibacterial activity against Pseudomonas aeruginosa after 18 hrs. The format is functional, organism-based. The procedure, abridged: (§1)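 Strains first grown on Mueller-Hinton agar, then in Mueller-Hinton broth with CaCl2/MgCl2 for 18 h at 37 °C. Serial dilutions were made (K. pneumoniae and P. aeruginosa […]) and equilibrated 30 min at 37 °C. Cultures were added to the samples, shaken 18 h at 37 °C and 60% humidity, and read at OD650. Controls were no inhibitor and 50 µg/mL streptomycin.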

Data set [2] can be described thus: Selectivity ratio of IC50 for Pseudomonas aeruginosa to IC50 for Staphylococcus aureus. The format is functional.
The next data set concerns Staphylococcus aureus. In words: Antibacterial activity against Staphylococcus aureus after 18 hrs. The format is functional, organism-based. The procedure, abridged: as §1
The next data set deals with THP-1. In words: Cytotoxicity against human THP1 cells after 72 hrs by WST1 assay. The format is cell-based. Conditions: THP-1, 72 h. The procedure, abridged:
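Cells were kept in RPMI 1640 with 10% FBS, 2 mM L-glutamine, penicillin/streptomycin and 10 µM 2-mercaptoethanol at 37 °C, 5% CO2, and seeded at 2.5 × 10^4 cells/well. Samples were tested at 250 µg/mL final for 72 h. WST-1 was added for a further 1–2 h, then A450 was read. Controls were 10 µM camptothecin and 0.1% DMSO.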
Background: Tetrazolium assays rely on reduction of a dye to a coloured formazan, in cell work by metabolically active cells.

The nature of data set [3]: Selectivity ratio of IC50 for Klebsiella pneumoniae to IC50 for Staphylococcus aureus. The format is functional.
For another data set, the system named is Streptococcus pneumoniae. In words: Antibacterial activity against Streptococcus pneumoniae after 18 hrs. The format is functional, organism-based. The method, boiled down: as §1
A short description of data set [4]: Selectivity ratio of IC50 for human THP1 cells to IC50 for Streptococcus pneumoniae. The format is ADME, cell-based, THP-1.
Another data set concerns Klebsiella pneumoniae. In words: Antibacterial activity against Klebsiella pneumoniae after 18 hrs. The format is functional, organism-based. The method, boiled down:
as §1

On to `CCCCCCCCCCCC(=O)O[C@H]1[C@@H](O[C@@]2(CO)O[C@@H](CO)[C@H](O)[C@H]2O)O[C@H](CO)[C@@H](O)[C@@H]1OC(=O)C=C(C)C` [PHYSALOSIDE A], for which the selectivity ratio in data set [1] and in [4] was > 10 each time. Besides, the IC50 in the data set with Pseudomonas aeruginosa was > 413 µM; in the data set with Staphylococcus aureus it was 52 µM; in the data set with THP-1, > 800 µM; in the data set with Streptococcus pneumoniae, 57 µM; in the data set on Klebsiella pneumoniae it was > 413 µM. The Ratio IC50 in data set [2] and in data set [3] was > 8 each time.

For orientation: IC50 means the point on the concentration scale where inhibition reaches its midpoint. Higher therefore signals weaker potency.

The values above are taken from ChEMBL document CHEMBL1142593, “Physaloside A, an acylated sucrose ester from Physalis viscosa” (J Nat Prod, 2005).
